An excerpt weighted towards active compounds, which were near 1.8% of everything screened.
NR2E3 ag-1 – agonists of human NR2E3 nuclear receptor; Q9Y5X4; CHO-S Gal4-NCOR/VP16-NR2E3 two-hybrid, luciferase; inhibition of corepressor binding, % at 3.98 µM; 360,000 compounds, 0.35% hits; AID 602229;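 active = inhibition above the mean of all tested compounds plus 3 SD, cut at about 70% in these data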;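 also: 0% = DMSO with NR2E3 transfected cells and 100% = cells lacking NR2E3 construct; higher means lower luciferase signal from less NR2E3 corepressor binding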
GalR3 antagonist – antagonists of human GalR3 | O60755 | 360,000 compounds, 0.44% hits | HEK293 GalR3-CNG cAMP membrane potential fluorescence; galR3 body fused to GalR1 C-terminus | inhibition, % at 3 µM | AID 651719;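 active = inhibition above the screen-wide average plus 3 SD, cut at about 13% in these data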;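 also: forskolin and galanin both at EC90 stimulate the cells; cAMP rise reported by CNG channel membrane potential dye signal; 0% = forskolin plus galanin with DMSO and 100% = forskolin alone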
PG9 binder – small molecules binding HIV-1 gp120 antibody PG9 | TR-FRET gp120-PG9 antibody binding | inhibition, % at 6.7 µM | 360,000 compounds, 0.43% hits; in the data active = inhibition above about 8.5%
Rev-erbA mod – Rev-erb alpha (human) modulation; AID 1259318; 370,000 compounds, 0.79% hits; activity, % at 10 µM; P20393; Rev-erbα–FITC-DNA binding, fluorescence polarization, 90 min;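 active = activity above about 14%, limit read from the data; passing the limit was not always enough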;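 also: 0% = DMSO wells with 35 nM protein and 100% = DMSO wells with 750 nM protein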
Target sequence (P20393 whole entry, looked up): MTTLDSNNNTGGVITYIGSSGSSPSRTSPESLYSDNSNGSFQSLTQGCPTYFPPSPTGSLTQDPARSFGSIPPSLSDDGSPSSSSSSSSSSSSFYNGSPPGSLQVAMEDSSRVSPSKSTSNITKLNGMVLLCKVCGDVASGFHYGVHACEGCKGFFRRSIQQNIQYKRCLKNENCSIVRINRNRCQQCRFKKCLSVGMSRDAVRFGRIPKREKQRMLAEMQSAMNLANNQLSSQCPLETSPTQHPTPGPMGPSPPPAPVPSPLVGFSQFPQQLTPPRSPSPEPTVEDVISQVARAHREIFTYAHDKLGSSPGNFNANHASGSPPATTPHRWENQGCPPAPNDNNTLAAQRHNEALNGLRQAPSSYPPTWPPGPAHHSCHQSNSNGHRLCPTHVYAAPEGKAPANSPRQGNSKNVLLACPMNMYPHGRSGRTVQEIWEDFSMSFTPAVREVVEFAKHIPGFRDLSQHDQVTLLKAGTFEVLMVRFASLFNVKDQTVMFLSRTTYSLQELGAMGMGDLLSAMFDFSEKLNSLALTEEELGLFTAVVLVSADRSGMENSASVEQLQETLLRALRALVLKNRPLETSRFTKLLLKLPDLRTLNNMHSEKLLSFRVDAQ
NR2E3 ag-2 – agonists of human nuclear receptor NR2E3 | Q9Y5X4 | GST-NR2E3/biotin-RetCOR TR-FRET, 1536-well | inhibition of corepressor binding, % at 4.78 µM | 320,000 compounds, 0.12% hits | AID 2300;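 active = percent inhibition above the cutoff of mean plus 3 SD of all tested compounds, set per screening campaign, cut at about 20% in these data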;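 also: 0% = DMSO wells and 100% = biotin wells as full block of FRET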
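System: GST-NR2E3 and biotin-RetCOR proteins; probe or stimulus: 7 nM biotin-RetCOR; doses: compound at 4.8 µM, single dose; schedule: Compound–protein incubation for 5 h at 4 °C; detection: time-resolved FRET; read-out: percent inhibition; controls: biotin wells as high control, 0.6% DMSO wells as low control; format: 1536-well plates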
NR2E3 ag conf – confirmation of human NR2E3 agonists; AID 624378; 2,300 compounds, 51% hits; inhibition, % at 3.98 µM; CHO-S mammalian two-hybrid NR2E3-NCOR, luciferase luminescence; shares compounds with NR2E3 ag-1;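 active = average inhibition above a cutoff equal to the mean inhibition of all tested compounds plus one SD, cut at about 70% in these data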;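 also: 0% = DMSO in NR2E3 cells and 100% = DMSO in cells lacking NR2E3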
GAL4-VP16 luc – reduces GAL4-VP16 reporter signal in NR2E3 counterscreen | shares compounds with NR2E3 ag-1 | CHO-S GAL4-VP16 luciferase reporter, luminescence | inhibition, % at 3.98 µM | 2,300 compounds, 29% hits | AID 624379;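 active = mean inhibition above a cutoff equal to the average over all tested compounds plus one standard deviation, cut at about 70% in these data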;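 also: luciferase from a UAS reporter driven by GAL4-VP16 transactivation; 0% = DMSO with VP16-transfected cells and 100% = DMSO with cells lacking VP16; higher means less reporter light so more repression of VP16 activity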
Starred values were filed as active, the others as inactive; x = no result shown.

SMILES	NR2E3 ag-1	GalR3 antagonist	PG9 binder	Rev-erbA mod	NR2E3 ag-2	NR2E3 ag conf	GAL4-VP16 luc
Nn1c(SCc2ccc(Br)cc2)nnc1-c1n[nH]c2c1CCC2	x	x	x	5	x	x	x
COc1ccc(NC(=O)c2cc3sccc3n2Cc2ccc(F)cc2)cc1OC	-30	-6	0	2	2	x	x
CCOc1ccc(-c2cccc(NS(=O)(=O)c3cc([N+](=O)[O-])ccc3Cl)c2)nn1	53	-5	-2	-2	-3	18	-4
CCCCn1c(NS(=O)(=O)c2ccccc2)c(S(=O)(=O)c2ccc(C)cc2)c2nc3ccccc3nc21	3	-1	1	-4	19	x	x
COC(=O)[C@]12C[C@H](CC(=O)N3CCOCC3)C(=O)N(CCC3=CCCCC3)C1=C[C@H](C(C)C)O[C@@H]2C1CC1	x	x	x	2	x	x	x
O=C(Nc1cccc(Cl)c1)OC1CCC12CCC(c1ccccc1)CC2 (centres undefined)	x	x	x	-3	x	x	x
Cc1ccc([C@@H]2CC=C(C(=O)O)[C@H](c3ccc(Cl)cc3)N2S(=O)(=O)c2ccc(C)cc2)cc1	28	7	0	-1	8	x	x
Cn1cccc1C(=O)N1CCN(S(=O)(=O)c2ccc([N+](=O)[O-])cc2)CC1	x	x	x	-1	x	x	x
Cc1nnc2ccc(Oc3ccc(-c4ccccc4)cc3)nn12	70	-6	-1	1	7	91*	73*
C=CS(=O)(=O)c1ccc(Oc2ccc(S(=O)(=O)C=C)cc2)cc1	91*	-3	-2	2	1	69	26
COc1cc(OC)nc(-n2ncc(Br)c(Br)c2=O)n1	74*	3	0	0	-2	97*	36
Cc1ccc(S(=O)(=O)N2[C@@H](c3ccc(Cl)cc3)C(C(=O)O)=CC[C@H]2c2ccc(Cl)cc2)cc1	62	2	1	3	-1	24	22
CC1(C(=O)Nc2ccc3c(c2)OCCO3)CCN1C(=O)Cc1ccc(-c2ccccc2)cc1 (centres undefined)	57	-8	1	-10	x	56	45
CCn1c(SCc2nc3ccccc3nc2C)nnc1-c1cccs1	0	-4	-2	5	1	x	x
CC(C)c1cc(C(=O)NC2CCCc3c2cnn3-c2ccccc2F)no1 (centres undefined)	60	0	2	-1	0	47	52
CC(=O)Oc1c(C)cc(Cl)cc1C(=O)Nc1ccc([N+](=O)[O-])cc1Cl	83*	6	0	-1	-1	99*	73*
O=C(C1=C(O)C(=O)N(c2nccs2)C1c1ccccc1)c1cc2ccccc2o1 (centres undefined)	66	-4	9	3	7	95*	71*
COC(=O)c1cn(NC(=O)c2cc([N+](=O)[O-])ccc2F)c(=O)c2ccccc12	91*	-3	-2	-5	-1	82*	66
COC(=O)c1c(C)oc2ccc(N(C(=O)c3ccncc3)S(=O)(=O)c3ccc(C)cc3C)cc12	91*	-14	0	-2	-2	93*	62
CCOC(=O)[C@]12CCCCC/C=C\1N(CCc1ccc(Cl)cc1)C(=O)[C@H]2CC(=O)N1CCN(C(=O)C2CC2)CC1	x	x	x	5	x	x	x
C1CSC2(N1)C1CC3CC(C1)CC2C3 (centres undefined)	-23	3	-2	-3	-4	x	x
CCCCCCCC(=O)CC[C@@H]1[C@@H](C/C=C\CCCC(=O)O)[C@@H](O)C[C@H]1O	x	x	x	2	x	x	x
O=[N+]([O-])c1ccc(NC(=S)NCCc2ccc(Cl)cc2)cc1	69	-6	-1	3	1	96*	88*
Nc1nc2ccccc2cc1C(=O)NCc1ccc(Cl)cc1Cl	91*	x	x	x	x	97*	79*
CC(Oc1ccc(Cl)cc1Cl)c1nc(-c2ccc(NC(=O)c3ccncc3)cc2)no1 (centres undefined)	51	-7	-3	-2	-3	78*	72*
SMILES	NR2E3 ag-1	GalR3 antagonist	PG9 binder	Rev-erbA mod	NR2E3 ag-2	NR2E3 ag conf	GAL4-VP16 luc
CN(c1nc2ccccc2[nH]c1=O)C1CCCCC1	55	-7	2	15	2	90*	73*
CCCCCCCCCCCCN1[C@@H](CC(=O)O)c2cc(F)ccc2S1(=O)=O	95*	-5	1	3	0	94*	40
O=S(=O)(c1cccc(Br)c1)N1CCN(c2ccnc3cc(Cl)ccc23)CC1	64	-4	-3	8	-1	65	60
COc1cccc(C(C)(O)c2nc(-c3cc4ccccc4o3)cs2)c1 (centres undefined)	79*	0	-3	4	x	93*	72*
CCCCCC[C@@H](CCC)C(=O)O	x	x	x	0	x	x	x
O=C(NC(=O)N1CCN(c2cccc(Cl)c2)CC1)c1ccccc1	51	-7	-1	-2	-2	85*	35
CC(COc1cc(F)cc(C#N)c1)CN1CCC(C(O)(c2ccccc2)c2ccccc2)CC1 (centres undefined)	x	x	x	-1	x	x	x
COc1ccc(/C=N/Nc2cc(C)nc(-n3nc(C)cc3C)n2)cc1	94*	-1	0	-2	1	29	18
CC1(C)C[C@H]2C3=CCC4[C@@]5(C)CC[C@H](O[C@@H]6O[C@H](C(=O)O)[C@@H](O)[C@H](O)[C@H]6O)[C@@](C)(CO)C5CC[C@@]4(C)[C@]3(C)C[C@H](O)[C@@]2(CO)[C@@H](O)[C@@H]1O (some centres undefined)	-4	0	-1	-3	x	x	x
CCc1nnc(NC(=O)c2ccc(S(=O)(=O)N3CCCc4ccccc43)cc2)o1	54	-4	1	9	-1	88*	44
CCOC(=O)Cc1nnc2c(Nc3ccccc3F)nc3nonc3n12	71*	7	-1	1	1	74*	44
O=C(O)CSc1cccc[n+]1[O-]	-33	-5	3	-2	-2	x	x
Cc1ccccc1S(=O)(=O)N1[C@@H](c2ccc(Br)cc2)C(C(=O)O)=CC[C@H]1c1ccc(Cl)cc1	79*	-7	-1	-10	x	38	14
CC(C)(C)N(Cc1cn(Cc2ccccc2)nn1)S(=O)(=O)c1ccccc1Br	x	x	x	4	x	x	x
Fc1ccc(-c2n[nH]c(=S)n2N=Cc2cccc(OCc3ccccc3)c2)cc1	x	x	x	5	x	x	x
Cc1cc2c(cc1CC(=O)c1sccc1S(=O)(=O)Nc1onc(C)c1Cl)OCO2	x	x	x	-8	x	x	x
CN1OC[C@@H]2CN[C@H](c3ccc(-c4cc5ccccc5o4)cc3)C[C@@H]21	92*	x	x	x	x	79*	68
COc1ccc(CCN(C)C(=O)c2cccc(S(=O)(=O)N3CCN(c4ccc(F)cc4)CC3)c2)cc1OC	61	1	-1	5	x	61	47
CN1CC=C(c2ccccc2)N(c2ccccc2)C1=O	x	x	x	-1	x	x	x
CC(C)(C)OC(=O)NCc1ccccc1/C=C/S(=O)(=O)NCc1ccccc1	x	x	x	-2	x	x	x
O=C1C[C@@H](c2ccccc2)N=C2N(CC3CC3)C/C(=C/c3ccccc3)N12	x	x	x	2	x	x	x

Source: PubChem BioAssay (several laboratories)
